Published values pooled from the literature.
Each line is one published result; the experiments were not run side by side.
Organism: Staphylococcus aureus
Observed: microbial killing

COc1c(C)c(OC(C)=O)c(C)c(OC(C)=O)c1C(=O)/C=C/c1ccccc1 — MBC (broth dilution; ATCC25923): > 5000 µg/mL
N#CC(=Cc1ccccc1O)C1=NC(=O)C(=Cc2cn(-c3ccccc3)nc2-c2ccccc2)S1 — MBC (broth dilution): 0.5 µg/mL
O=C(O)CN1C(=O)/C(=C/c2ccc(-c3ccc(N(c4ccccc4)c4ccccc4)cc3)cc2)NC1=S — MBC (broth dilution; ATCC25923): 3.9 µg/mL
COc1c(C)c(OC(C)=O)c(C)c(O)c1C(=O)/C=C/c1ccccc1 — MBC (broth dilution; ATCC25923): > 5000 µg/mL
COc1cc(Cc2cnc(N)nc2N)cc(OC)c1OC — MBC (broth dilution; 48 h): 2 µg/mL
CCCCCCCCCCCC(=O)Oc1c(C)c(O)c(C(=O)/C=C/c2ccccc2)c(OC)c1C — MBC (broth dilution; ATCC25923): > 5000 µg/mL
COc1cc(NC(C)CCCNC(=S)NCCCC(C)Nc2cc(OC)cc3cccnc23)c2ncccc2c1.Cl.Cl (stereo not drawn) — MBC (ATCC43300 MRSA; drug-resistant strain): 10 to 20 µg/mL
COc1c(C)c(OC)c(C(=O)/C=C/c2ccccc2)c(OC)c1C — MBC (broth dilution; ATCC25923): > 5000 µg/mL
O=C(O)CN1C(=O)/C(=C/c2ccc(-c3ccc(N(c4ccccc4)c4ccccc4)cc3)c3ccccc23)NC1=S — MBC (broth dilution; ATCC43300): > 1000 µg/mL
CCCCCC(=O)Oc1c(C)c(O)c(C(=O)/C=C/c2ccccc2)c(OC)c1C — MBC (broth dilution; ATCC25923): > 5000 µg/mL
N#CC(=Cc1cn(-c2ccccc2)nc1-c1ccccc1)C1=NC(=O)CS1 — MBC (broth dilution): 0.25 µg/mL
O=C(O)CN1C(=O)/C(=C/c2c3ccccc3c(-c3ccc(N(c4ccccc4)c4ccccc4)cc3)c3ccccc23)SC1=S — MBC (broth dilution; ATCC6538): > 1000 µg/mL
Cc1cc(/C=C2\Sc3ccccc3N2CCCN2CCC(C)CC2)c2ccccc2[n+]1C.[I-] — MBC (ATCC29213): 8 µg/mL
O=C1NC(=S)N/C1=C\c1ccc(-c2ccc(N(c3ccccc3)c3ccccc3)cc2)c2ccccc12 — MBC (broth dilution; ATCC25923): > 1000 µg/mL
COc1c(C)c(OS(=O)(=O)c2ccc3ccccc3c2)c(C)c(O)c1C(=O)/C=C/c1ccccc1 — MBC (broth dilution; ATCC25923): > 5000 µg/mL
CC(=O)NC[C@H]1CN(c2ccc(N3CCOCC3)c(F)c2)C(=O)O1 — MBC (broth dilution; ATCC6538): > 64 µM
O=C1NC(=S)N/C1=C\c1c2ccccc2c(-c2ccc(N(c3ccccc3)c3ccccc3)cc2)c2ccccc12 — MBC (broth dilution; ATCC6538): > 1000 µg/mL
CCCCCCCC(=O)Oc1c(C)c(O)c(C(=O)/C=C/c2ccccc2)c(OC)c1C — MBC (broth dilution; ATCC25923): > 5000 µg/mL
CN[C@H](CC(C)C)C(=O)N[C@H]1C(=O)N[C@@H](CC(N)=O)C(=O)N[C@H]2C(=O)N[C@H]3C(=O)N[C@H](C(=O)N[C@H](C(=O)O)c4cc(O)cc(O)c4-c4cc3ccc4O)[C@H](O)c3ccc(c(Cl)c3)Oc3cc2cc(c3O[C@@H]2O[C@H](CO)[C@@H](O)[C@H](O)[C@H]2O[C@H]2C[C@](C)(N)[C@H](O)[C@H](C)O2)Oc2ccc(cc2Cl)[C@H]1O — MBC (broth dilution; ATCC6538): 1 µM
O=C(O)c1cn(C2CC2)c2cc(N3CCNCC3)c(F)cc2c1=O — MBC (broth dilution): 0.5 µg/mL
O=C1NC(=S)S/C1=C\c1ccc(-c2ccc(N(c3ccccc3)c3ccccc3)cc2)cc1 — MBC (broth dilution; ATCC43300): > 1000 µg/mL
CCCC(=O)Oc1c(C)c(O)c(C(=O)/C=C/c2ccccc2)c(OC)c1C — MBC (broth dilution; ATCC25923): > 5000 µg/mL
O=C(O)CN1C(=O)/C(=C/c2ccc(-c3ccc(N(c4ccccc4)c4ccccc4)cc3)c3ccccc23)SC1=S — MBC (broth dilution; ATCC43300): > 1000 µg/mL
CCCCCCCCCCCCCCCC#CC(=O)O — MBC: 15.6 µg/mL
